We go through eight compounds from ChEMBL document CHEMBL1649411, “Potent antitumor mimetics of annonaceous acetogenins embedded with an aromatic moiety in the left hydrocarbon chain part” (J Med Chem, 2011).

Data set [1] deals with SGC-7901. As to the kind of experiment: Cytotoxicity against human SGC7901 cells after 72 hrs by MTT assay. The data set is classed as functional. The following applies: SGC-7901, 72 h. A digest of the protocol:
(§1)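 Cells were grown in DMEM with penicillin-streptomycin, L-glutamine and 10% FBS, then seeded at 5 × 10³ cells/well. MTT (5 mg mL^-1 stock) was added for 4 h, then dissolved in DMSO. A570 was read against a 690 nm reference, with at least four replicates. Inhibition was calculated versus blank-corrected vehicle control, giving GI50.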
Background: Tetrazolium dyes change colour on reduction, which living cells bring about.

Data set [2] has as its system A549. As to the kind of experiment: Cytotoxicity against human A549 cells after 72 hrs by MTT assay. The data set is classed as functional. The following applies: A549, 72 h. A digest of the protocol: as §1
For data set [3], the system named is MCF7. As to the kind of experiment: Cytotoxicity against human MCF7 cells after 72 hrs by MTT assay. The data set is classed as functional. The note with it: MCF7, 72 h. A digest of the protocol: as §1
Data set [4] has as its system HCT-116. As to the kind of experiment: Cytotoxicity against human HCT116 cells after 72 hrs by MTT assay. In kind it is functional. The note with it: HCT-116, 72 h. The gist of the method: (§2)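 Cells were maintained in F12/DMEM with penicillin-streptomycin, L-glutamine and 10% FBS, and plated at 5 × 10³ cells/well. Sixteen hours later, medium containing compound ([…]) or DMSO vehicle was added for 72 h. MTT (5 mg mL^-1 stock) was applied for 4 h and formazan dissolved in DMSO. Absorbance was read at 570/690 nm in at least quadruplicate. Growth inhibition versus blank-corrected controls gave GI50.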

The test system of data set [5] is HT-29. As to the kind of experiment: Cytotoxicity against human HT-29 cells after 72 hrs by MTT assay. The data set is classed as functional. The note with it: HT-29, 72 h. The gist of the method:
as §2

Data set [6] can be described thus: Cytotoxicity against HLF after 72 hrs by MTT assay. In kind it is cell-based. The note with it: human, HLF cells. The gist of the method: as §1
A short description of data set [7]: Cytotoxicity against human BEAS2B cells after 72 hrs by MTT assay. In kind it is cell-based, BEAS-2B. The gist of the method:
as §1

As usually defined, the GI50 is the concentration that inhibits growth by half. High values mean lower sensitivity of the cells, low ones greater sensitivity of the cells. As to `CCCCCC[C@H](O)COCCOC[C@@H](O)CCCCC(O)CCCCCCCC1=C[C@H](C)OC1=O` (stereo partly specified), the GI50 is 2 µM in data set [1]; 10.8 µM in data set [2]; 5.8 µM in data set [3]; 4.2 µM in data set [4]; 19.4 µM in data set [5]. Also, the values for the GI50 at 72 h in data set [6] and in data set [7] were 11.1 µM and over 100 µM, respectively.
Turning to `C[C@H]1C=C(CCCCCCCC(O)CCCC[C@H](O)COCCOC[C@@H](O)CCCCC2CCCCC2)C(=O)O1` (stereo partly specified), the GI50 is 0.75 µM in data set [1]; 4.5 µM in data set [2]; 1.8 µM in data set [3]; 1.6 µM in data set [4]; 5.4 µM in data set [5]. Moreover, the GI50 at 72 h in data set [6] was found to be 5.5 µM; in data set [7], 61 µM.
`C[C@H]1C=C(CCCCCCCC(O)CCCC[C@H](O)COCCOC[C@@H](O)CCCc2ccccc2)C(=O)O1` (stereo partly specified): the GI50 came out at 0.275 µM in data set [1]; 0.773 µM in data set [2]; 0.84 µM in data set [3]; 0.394 µM in data set [4]; 1.1 µM in data set [5]. Moreover, the GI50 at 72 h was 7.4 µM in data set [6] and over 100 µM in data set [7].
Turning to `C[C@H]1C=C(CCCCCCCC(O)CCCC[C@H](O)COCCOC[C@@H](O)CCCc2cccc(O)c2)C(=O)O1` (stereo partly specified), the GI50 in data set [1] amounted to 1 µM; in data set [2], 6 µM; in data set [3], 24.5 µM; in data set [4], 2.8 µM; in data set [5], 69 µM. In addition, the GI50 at 72 h in data set [6] and in data set [7] was over 100 µM each time.
As for `COc1ccc(CCC[C@H](O)COCCOC[C@@H](O)CCCCC(O)CCCCCCCC2=C[C@H](C)OC2=O)cc1` (stereo partly specified), the GI50 in data set [1] stood at 0.198 µM; in data set [2], 4.5 µM; in data set [3], 23.3 µM; in data set [4], 2.3 µM; in data set [5], 4.3 µM. In addition, the results for the GI50 at 72 h in data set [6] and in data set [7] were 11.3 µM and over 100 µM, respectively.
On to `C[C@H]1C=C(CCCCCCCC(O)CCCC[C@H](O)COCCOC[C@@H](O)CCCc2ccc(-c3ccccc3)cc2)C(=O)O1` (stereo partly specified), for which the GI50 came out at 0.02 µM in data set [1]; 0.177 µM in data set [2]; 0.154 µM in data set [3]; 0.134 µM in data set [4]; 0.355 µM in data set [5]. Also, the GI50 at 72 h in data set [6] and in data set [7] was over 100 µM in each case.
As to `COc1ccc2cc(CCC[C@H](O)COCCOC[C@@H](O)CCCCC(O)CCCCCCCC3=C[C@H](C)OC3=O)ccc2c1` (stereo partly specified), the GI50 in data set [1] worked out at 0.082 µM; in data set [2], 3.7 µM; in data set [3], 12.6 µM; in data set [4], 1.1 µM; in data set [5], 1.1 µM. Moreover, the figures for the GI50 at 72 h in data set [6] and in data set [7] were 10 µM and over 100 µM, respectively.
Take `CCCCCCCCCC[C@H](O)COCCOC[C@@H](O)CCCCCCCCCCCCC1=C[C@H](C)OC1=O`: the GI50 in data set [1] turned out to be 0.065 µM; in data set [2] it was 0.305 µM; in data set [3], 0.276 µM; in data set [4], 0.113 µM; in data set [5] it was 0.291 µM. The figures for the GI50 at 72 h in data set [6] and in data set [7] were 20.9 µM and 120 µM, respectively.
